# Screening results: PubChem, several laboratories
# ABCB1 block – blocks JC-1 efflux by human ABCB1 transporter. P08183. CCRF-Adr cells, flow cytometry. inhibition, % at 6.6 µM. 0.067% of 190,000 active; in the data active = inhibition above about 40%;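 note: 0% = vehicle and 100% = reference inhibitor; higher value means more JC-1 retained so stronger ABCB1 efflux block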
# Target sequence (P08183 whole entry, looked up): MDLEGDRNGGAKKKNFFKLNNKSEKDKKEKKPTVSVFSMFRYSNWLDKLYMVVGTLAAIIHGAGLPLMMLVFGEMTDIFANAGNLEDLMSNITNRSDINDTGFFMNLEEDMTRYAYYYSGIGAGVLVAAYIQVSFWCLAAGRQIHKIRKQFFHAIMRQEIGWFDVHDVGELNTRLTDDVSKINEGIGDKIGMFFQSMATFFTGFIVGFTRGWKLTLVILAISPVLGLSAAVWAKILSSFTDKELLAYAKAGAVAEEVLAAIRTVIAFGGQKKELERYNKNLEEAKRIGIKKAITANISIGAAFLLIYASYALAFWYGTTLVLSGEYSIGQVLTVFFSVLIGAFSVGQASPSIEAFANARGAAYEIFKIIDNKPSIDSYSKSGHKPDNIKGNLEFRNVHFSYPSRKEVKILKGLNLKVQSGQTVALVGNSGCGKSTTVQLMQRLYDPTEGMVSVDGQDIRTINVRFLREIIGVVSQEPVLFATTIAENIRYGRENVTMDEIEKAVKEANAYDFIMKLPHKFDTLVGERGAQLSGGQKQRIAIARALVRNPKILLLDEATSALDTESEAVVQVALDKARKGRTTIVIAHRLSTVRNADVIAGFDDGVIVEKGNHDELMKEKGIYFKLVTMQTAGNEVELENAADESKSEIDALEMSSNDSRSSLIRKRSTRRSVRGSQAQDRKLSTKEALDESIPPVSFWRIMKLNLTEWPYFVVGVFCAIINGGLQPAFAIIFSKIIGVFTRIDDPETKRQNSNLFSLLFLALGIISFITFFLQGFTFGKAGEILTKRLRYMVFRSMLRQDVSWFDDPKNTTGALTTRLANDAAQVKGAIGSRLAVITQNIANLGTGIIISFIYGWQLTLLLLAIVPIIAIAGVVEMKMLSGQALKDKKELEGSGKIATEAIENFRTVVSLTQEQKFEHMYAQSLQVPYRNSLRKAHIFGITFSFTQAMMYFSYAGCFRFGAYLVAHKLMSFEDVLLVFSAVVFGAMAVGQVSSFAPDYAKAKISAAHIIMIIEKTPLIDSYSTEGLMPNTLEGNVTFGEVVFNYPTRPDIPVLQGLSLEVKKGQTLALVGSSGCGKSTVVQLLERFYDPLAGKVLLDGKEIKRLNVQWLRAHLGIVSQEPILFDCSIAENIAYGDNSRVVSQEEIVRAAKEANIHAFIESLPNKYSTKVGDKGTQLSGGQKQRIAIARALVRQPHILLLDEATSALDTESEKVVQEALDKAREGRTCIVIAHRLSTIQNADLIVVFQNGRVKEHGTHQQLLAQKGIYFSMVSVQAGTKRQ
# ABCG2 block – blocks JC-1 efflux by human ABCG2 transporter | IgMXP3 cells, flow cytometry | inhibition, % at 6.6 µM | 0.1% of 190,000 active;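 active = inhibition above 80%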;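 note: 0% = DMSO and 100% = nicardipine control wells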
#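 Test system: IgMXP3 (ABCG2) plus far-red-tagged CCRF-Adr (ABCB1) cells. Reagent: JC-1 dye as substrate. Timing: 10 min exposure at 25 °C with rotation, no wash. Measured by: flow cytometric JC-1 green MFI at 530 nm. Read-out: percent efflux inhibition, scaled nicardipine 100% to DMSO 0%. Control set: nicardipine and DMSO wells.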
# Lmaj promast – inhibitors of Leishmania major promastigote growth; 9% of 200,000 active; Leishmania major promastigotes, resazurin fluorescence viability; inhibition, % at 10 µM; in the data active = inhibition above about 50%;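 note: promastigotes grown with compound for 44 hours at 28 °C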
# RAM inhibit – blocks the yeast RAM network; 1.8% of 190,000 active; inhibition, % at 50 µM; S. cerevisiae dse1pr::URA3 reporter, 5-FOA growth OD615, 2 d; analog-sensitive cbk1-as2 kinase mutant strain; AID 868;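 active = inhibition above a set limit, 3 SD over mean compound inhibition, cut at about 8.4% in these data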;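 note: 0% = DMSO-only wells with no growth and 100% = 10 µM 1-NA-PP1 full growth; inhibition rescues growth on 5-FOA so higher OD means more RAM inhibition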
# WT yeast gro inh – growth inhibition of WT yeast, mitochondrial fusion screen | mitochondrial fusion phenotypic screen, WT strain | inhibition, % at 10 µM | 2.1% of 190,000 active | AID 1362; in the data active = inhibition above about 58%; tested in S. cerevisiae
# Starred values were filed as active, the others as inactive; . = no result given. Shown are actives, neighbours in structure and some others; about 12% of the full set was active somewhere.
SMILES,ABCB1 block,ABCG2 block,Lmaj promast,RAM inhibit,WT yeast gro inh
CCC(=O)N1CCN(c2ccccc2NC(=O)COc2cc(C)ccc2C(C)C)CC1,16.9,27.8,43.5,7.0,67.3*
CSc1nc(-c2ccc(N(C)C)cc2)c(C#N)c(=O)n1C,1.4,4.7,-3.8,6.2,-8.5
CCN(CC)c1ccc(C=Nc2ccc(N(C)C)cc2)c(O)c1,0.1,0.3,1.5,-0.1,16.5
COc1ccccc1N1CCN(C2CCN(C(=O)c3cccs3)CC2)CC1,1.8,13.7,43.3,0.1,-26.3
Cc1cccc(NC(=S)N/N=C/c2cccc([N+](=O)[O-])c2)c1,0.2,1.1,-2.0,6.2,0.2
COc1cccc(OCC(O)CN(CCO)Cc2ccccc2)c1 (stereo not drawn),0.7,13.5,24.7,1.5,-4.6
Cc1ccc(-c2cc(-c3ccc(Cl)cc3)c(C#N)c(N)n2)o1,-0.6,-0.3,12.7,-1.2,2.5
CCCCN(C)Cc1c(O)ccc2c(-c3ccccc3)cc(=O)oc12,-3.0,-1.4,64.9*,-0.1,14.1
Cc1ccccc1NC(=O)c1sc(NC(=O)COc2ccccc2)c(C#N)c1C,-0.3,-0.1,22.6,6.5,-8.1
O=C(O)/C=C1\NC(=O)c2ccccc21,0.3,0.9,1.9,-0.4,-2.1
Cc1nc2ccc(NC(=O)c3ccc(S(=O)(=O)N(C)c4ccccc4)cc3)cc2s1,0.4,2.0,99.5*,5.3,20.3
CCCCNC(=S)NNC(=O)c1c(C)nc2ccccn12,-1.2,7.1,0.8,-0.1,-8.6
Cc1cccc(NC(=S)N2CCn3cccc3C2c2cccnc2)c1 (stereo not drawn),0.0,-1.2,88.7*,-0.5,9.6
CC(C)CC(c1nnnn1C1CCCC1)N1CCC(C(N)=O)CC1 (stereo not drawn),-0.2,-0.2,-3.2,2.4,4.7
Cc1oc(C)c2c(=O)ccc3c(c12)OC(N)=C(C#N)C3c1ccc(F)cc1 (stereo not drawn),0.6,2.6,60.0*,-1.2,-19.9
CCOc1ccc(/C=C2\SC(N3CCc4ccccc4C3)=NC2=O)cc1,1.0,20.9,0.0,6.1,35.6
O=C(NCCc1ccc(Cl)cc1)Nc1cccc(Cl)c1,1.1,15.3,0.6,5.4,60.5*
CCN(CC)c1ccc(/C=N/NC(=S)NC)c(O)c1,0.0,11.3,83.3*,0.0,4.0
COc1cc(C(=O)NC2CCCc3ccccc32)ccc1OCC(=O)Nc1ccc(F)cc1 (stereo not drawn),1.2,15.7,-2.0,2.9,1.8
Cc1ccc(C)c(OCCn2c(=O)c3c(ncn3C3CCCC3)n(Cc3ccccc3)c2=O)c1,36.9,84.0*,96.3*,7.4,57.4
CN=c1scc(C)n1/N=C/c1cc(Br)c(O)c(Br)c1,-0.3,-2.8,0.7,10.2*,19.4
Cc1cc(NC(=S)N(CCN2CCCCC2)Cc2ccco2)ccc1Cl,1.9,2.7,32.6,-0.6,17.9
Cc1nc2ccc(NC(=O)c3ccc(S(=O)(=O)N4CCOCC4)cc3)cc2s1,-1.0,5.7,27.1,3.1,-7.9
COc1ccc(CCN2C(=O)CC(N3CCN(S(=O)(=O)c4ccccc4)CC3)C2=O)cc1 (stereo not drawn),0.8,1.4,63.4*,3.3,2.3
CCOC(=O)C1CCN(c2ccc(C(N)=O)cc2[N+](=O)[O-])CC1,0.1,31.9,-7.2,0.5,-1.5
SMILES,ABCB1 block,ABCG2 block,Lmaj promast,RAM inhibit,WT yeast gro inh
Cc1nc2sc(C(=O)c3ccccc3)c(N)c2c(C)c1C,1.7,13.3,0.7,7.4,-7.5
COc1ccc(-n2ccnc2SCC(=O)NO)cc1,0.7,2.7,-1.0,1.5,7.7
COc1ccc(/C=C/CN2CCC(CO)(Cc3ccccc3Cl)CC2)cc1,0.6,0.9,95.6*,2.6,27.8
CCc1ccccc1Nc1nc2ccccc2n1CC,0.8,30.9,72.1*,-0.7,0.2
CC(Nc1nc(-c2ccccc2)nc2ccccc12)c1ccccc1 (stereo not drawn),1.4,2.6,97.6*,-0.8,67.5
COc1ccc(/C=N/Nc2nc(-c3cccc(S(=O)(=O)N4CCCC4)c3)cs2)c(OC)c1,-0.5,-4.5,69.2*,2.6,-16.9
Cc1ccc(-n2nnnc2Sc2ccc(S(=O)(=O)NCCN(C)C)cc2[N+](=O)[O-])cc1,1.6,8.7,100.0*,2.2,8.0
CC(NC(=O)CCCCCCN1C(=O)c2ccccc2C1=O)c1ccc2c(c1)CCCC2 (stereo not drawn),3.1,-0.1,1.2,10.7*,-14.0
Cc1ccc(S(=O)(=O)N(Cc2ccccc2)c2ccccc2C(=O)NCc2ccco2)cc1,2.0,4.9,10.4,9.0*,3.2
Cc1ccn2cc(-c3cccc(NC(=O)c4ccccc4)c3)nc2c1,0.0,4.9,71.6*,1.3,2.8
OCCN1CCN(CCOc2ccccc2-c2ccccc2)CC1,0.0,0.0,1.3,1.0,-3.3
COc1ccc(OC)c(CN2CCC(CO)(CCOc3ccccc3)CC2)c1,-0.1,4.1,14.1,1.1,5.0
C#CCSc1nnc(CSc2nc3ccccc3s2)n1-c1ccccc1,1.1,2.3,50.5*,4.6,28.9
CC(=O)NC(=S)Nc1ccc(NC(=O)COc2ccc(Cl)cc2Cl)cc1,0.1,0.1,15.9,1.7,6.2
COc1ccc(F)cc1C(=O)C1CCCN(Cc2cn(C)c3ccccc23)C1 (stereo not drawn),0.5,0.3,89.6*,-1.1,42.5
CC(C)n1c(CSCc2ccc(Cl)cc2Cl)n[nH]c1=S,-0.8,-4.3,6.3,1.4,64.8*
C=CCN(CC=C)C(=O)c1ccc(OC2CCN(Cc3ccccn3)CC2)cc1,0.9,1.9,58.9*,0.8,-13.1
COc1ccc(CCN2C(=O)CC(C(N)=O)SC2=Nc2ccccc2)cc1OC (stereo not drawn),0.3,4.7,2.1,-0.3,-3.7
COc1ccccc1N1CCN(C(CNC(=O)C2CCCCC2)c2cccnc2)CC1 (stereo not drawn),1.1,5.7,51.0*,-0.1,4.8
COc1ccc(C(CC(=O)c2ccccc2)CC(=O)c2ccccc2)cc1OC,1.4,3.6,50.8*,7.7,25.1
COc1ccc(C)cc1-n1nnnc1SCC(=O)Nc1cccnc1Cl,1.7,29.1,92.0*,2.1,14.4
O=[N+]([O-])c1nn(-c2ccc3c(c2)OCCO3)n(O)c1=NC1CCCCC1,2.4,42.7,70.1*,2.5,29.4
Cc1ccc(NC(=O)C(=O)NCc2ccc(/C=N/NC(=O)c3c(C)nc4ccccn34)o2)cc1,-0.2,40.3,-6.6,-0.6,-6.4
CC(C)CNS(=O)(=O)c1ccc(S(=O)(=O)NC2CCOC(C)(C)C2)cc1 (stereo not drawn),.,.,-1.1,.,.
O=C(CSCCO)Nc1ccc([N+](=O)[O-])cc1,0.3,5.5,-6.5,0.2,-9.8
CC(=O)N1CCN(CC(=O)Nc2cccc(S(=O)(=O)N3CCCCCC3)c2)CC1,1.6,7.8,-9.1,0.1,-17.9
COc1ccc(/C=C/C(=O)Nc2cccc(S(=O)(=O)N3CCCC3)c2)cc1OC,3.0,4.7,55.2*,8.5*,5.7
COc1cc2c(cc1NC(=O)Cc1ccc(C)cc1)oc1ccccc12,0.6,5.2,-4.3,5.0,3.6
OC(CNCc1ccccc1)COCc1ccc(Cl)cc1 (stereo not drawn),-0.1,0.1,84.4*,1.9,9.3
